PubChem BioAssay AID977616 (Broad Institute, 2014)
Activity calls are given as the source filed them.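 How the source made its calls: active means falling-signal curve whose AC50 is at most twice the highest valid dose tested; inconclusive means flat fit showing 30 to 70% signal loss, or poor fit; inactive means the rest, including opposite-direction effects.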

Assays:
[1] = system: HepG2 viability, CellTiter-Glo ATP luminescence, 72 h; assay: viability loss in hepatoma cells – cell-based, CellTiter-Glo luminescence, dry powder, set 14, cytotoxicity control, dose response (AID 977616)
In short: (§1)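 Material: HepG2 cells, wild type / Amount: 2000 HepG2 cells per well / Times: seeding 24 h pre-dose, 72 h exposure, 37 °C, 5% CO2 / Measured by: CellTiter-Glo ATP luminescence / Medium: DMEM growth medium with 10% FBS / Dosing: compound tested at multiple concentrations (dose series)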

[2] = as above; conditions: HepG2 viability, CellTiter-Glo ATP luminescence, 72 h
In short: as §1

Structure (SMILES)	AC50 [1]	activity change, negative = cytotoxicity ([2]; at 26 µM (top of the series))	other results
C[C@H](O)C#Cc1ccc2c(c1)O[C@H](CN(C)Cc1ccc(-c3ccccc3)cc1)[C@@H](C)CN([C@H](C)CO)S2(=O)=O	21.2 µM		
C[C@@H](O)C#Cc1ccc2c(c1)O[C@@H](CN(C)Cc1ccc(-c3ccc(Cl)cc3)cc1)[C@@H](C)CN([C@@H](C)CO)S2(=O)=O	21.6 µM		
C[C@@H](O)C#Cc1ccc2c(c1)O[C@@H](CN(C)Cc1ccncc1)[C@@H](C)CN([C@@H](C)CO)S2(=O)=O		-6.07% (inactive)	
C[C@@H](O)C#Cc1ccc2c(c1)O[C@H](CN(C)Cc1ccc(-c3ccccc3)cc1)[C@@H](C)CN([C@@H](C)CO)S2(=O)=O	20 µM		
CO[C@H]1CN(C)C(=O)c2ccc(NC(=O)c3ccc(F)cc3)cc2OC[C@H](C)N(C(=O)c2ccc(F)cc2)C[C@@H]1C		11.6% (inactive)	
C[C@@H](O)C#Cc1ccc2c(c1)O[C@@H](CN(C)Cc1ccc(-c3ccccc3Cl)cc1)[C@@H](C)CN([C@@H](C)CO)S2(=O)=O	25.9 µM		
C[C@H](O)C#Cc1ccc2c(c1)O[C@@H](CN(C)Cc1ccc(-c3ccccc3)cc1)[C@@H](C)CN([C@H](C)CO)S2(=O)=O			activity change, negative = cytotoxicity ([2]; at 12 µM (top of the series)): -7.08% (inactive)
Cc1cccc(-c2ccc(CN(C)C[C@@H]3Oc4cc(C#C[C@@H](C)O)ccc4S(=O)(=O)N([C@@H](C)CO)C[C@@H]3C)cc2)c1	23.1 µM		
C[C@@H](O)C#Cc1ccc2c(c1)O[C@@H](CN(C)S(=O)(=O)c1ccc(-c3ccccc3)cc1)[C@@H](C)CN([C@@H](C)CO)S2(=O)=O		-8.38% (inactive)	
C[C@H]1CN([C@@H](C)CO)S(=O)(=O)c2ccc(-c3ccc(O)cc3)cc2O[C@H]1CN(C)Cc1ccc(-c2ccccc2)cc1	> 52 µM (inactive)		
C[C@@H]1CN([C@@H](C)CO)S(=O)(=O)c2ccc(C#C[C@@H](C)O)cc2O[C@H]1CN(C)Cc1ccc(-c2ccccc2)cc1	17.8 µM		
C[C@@H]1CN([C@H](C)CO)S(=O)(=O)c2ccc(C#C[C@@H](C)O)cc2O[C@@H]1CN(C)Cc1ccc(-c2ccccc2)cc1		-8.68% (inactive)	
CNC[C@@H]1Oc2cc(Br)ccc2S(=O)(=O)N([C@@H](C)CO)C[C@@H]1C		-25.9% (inactive)	
C[C@@H](O)C#Cc1ccc2c(c1)O[C@@H](CN(C)Cc1cccnc1)[C@@H](C)CN([C@@H](C)CO)S2(=O)=O		2.57% (inactive)	
C[C@H](O)C#Cc1ccc2c(c1)O[C@@H](CN(C)Cc1ccc(-c3ccccc3)cc1)[C@H](C)CN([C@H](C)CO)S2(=O)=O	19.2 µM		
C[C@@H](O)C#Cc1ccc2c(c1)O[C@@H](CN(C)Cc1ccc(-c3cccc(Cl)c3)cc1)[C@@H](C)CN([C@@H](C)CO)S2(=O)=O	25.4 µM		
C[C@H](O)C#Cc1ccc2c(c1)O[C@H](CN(C)Cc1ccc(-c3ccccc3)cc1)[C@@H](C)CN([C@@H](C)CO)S2(=O)=O	4.56 µM		
C[C@H](O)C#Cc1ccc2c(c1)O[C@@H](CN(C)Cc1ccc(-c3ccccc3)cc1)[C@H](C)CN([C@@H](C)CO)S2(=O)=O	19.7 µM		
COc1ccccc1-c1ccc(CN(C)C[C@@H]2Oc3cc(C#C[C@@H](C)O)ccc3S(=O)(=O)N([C@@H](C)CO)C[C@@H]2C)cc1	20.4 µM		
C[C@H](CO)N1C[C@H](C)[C@H](CN(C)Cc2ccc(-c3ccccc3)cc2)Oc2cc(C#C[C@@H](C)O)ccc2S1(=O)=O		0.52% (inactive)	
C[C@H]1CN([C@@H](C)CO)S(=O)(=O)c2ccc(Br)cc2O[C@H]1CN(C)Cc1ccc(-c2ccccc2)cc1		14.1% (inactive)	
COc1ccc(-c2ccc(CN(C)C[C@@H]3Oc4cc(C#C[C@@H](C)O)ccc4S(=O)(=O)N([C@@H](C)CO)C[C@@H]3C)cc2)cc1	20.2 µM		
C[C@H](O)C#Cc1ccc2c(c1)O[C@H](CN(C)Cc1ccc(-c3ccccc3)cc1)[C@H](C)CN([C@@H](C)CO)S2(=O)=O		-13.4% (inactive)	
COc1cccc(-c2ccc(CN(C)C[C@@H]3Oc4cc(C#C[C@@H](C)O)ccc4S(=O)(=O)N([C@@H](C)CO)C[C@@H]3C)cc2)c1	22.5 µM		
C[C@H](O)C#Cc1ccc2c(c1)O[C@@H](CN(C)Cc1ccc(-c3ccccc3)cc1)[C@@H](C)CN([C@@H](C)CO)S2(=O)=O	> 52 µM (inactive)		
